The values below come from ChEMBL document CHEMBL1128440 (J Med Chem, 1995).

Series [1] concerns the target T1, Progesterone receptor (Homo sapiens) (UniProt P06401).
T1 sequence (whole entry): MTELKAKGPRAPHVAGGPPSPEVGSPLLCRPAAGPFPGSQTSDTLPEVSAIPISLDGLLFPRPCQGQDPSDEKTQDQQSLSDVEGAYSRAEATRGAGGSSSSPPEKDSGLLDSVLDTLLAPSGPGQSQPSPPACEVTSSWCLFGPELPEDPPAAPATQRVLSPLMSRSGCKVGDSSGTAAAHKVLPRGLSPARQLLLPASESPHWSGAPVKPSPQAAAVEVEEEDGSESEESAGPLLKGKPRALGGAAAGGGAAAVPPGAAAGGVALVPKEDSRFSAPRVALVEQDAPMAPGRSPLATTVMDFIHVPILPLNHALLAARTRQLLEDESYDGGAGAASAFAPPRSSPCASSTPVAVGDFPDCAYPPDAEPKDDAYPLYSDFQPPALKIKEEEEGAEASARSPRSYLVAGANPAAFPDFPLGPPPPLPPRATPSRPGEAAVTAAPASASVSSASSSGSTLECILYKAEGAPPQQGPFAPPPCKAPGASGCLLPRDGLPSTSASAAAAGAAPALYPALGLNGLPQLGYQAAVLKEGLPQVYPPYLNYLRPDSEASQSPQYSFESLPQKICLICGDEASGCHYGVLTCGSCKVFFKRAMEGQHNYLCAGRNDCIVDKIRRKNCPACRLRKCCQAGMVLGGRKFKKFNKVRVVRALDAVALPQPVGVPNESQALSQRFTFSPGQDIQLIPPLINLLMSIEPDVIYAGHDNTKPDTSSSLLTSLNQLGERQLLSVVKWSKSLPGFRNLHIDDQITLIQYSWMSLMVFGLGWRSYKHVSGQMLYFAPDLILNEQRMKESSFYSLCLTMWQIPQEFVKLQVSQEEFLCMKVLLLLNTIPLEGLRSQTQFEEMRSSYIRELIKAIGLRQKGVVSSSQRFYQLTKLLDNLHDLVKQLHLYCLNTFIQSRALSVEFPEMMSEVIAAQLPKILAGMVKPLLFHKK
Kind of series: Binding selectivity index as the ratio of RBA value to that of NSB value. In a few lines: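 BSI calculated as the ratio of RBA to NSB.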

In series [2] the target is T1, Progesterone receptor (Homo sapiens). Briefly: Nonspecific binding affinity against progesterone receptor was estimated relative to compound R5020.
For series [3] the target is unchanged. Kind of series: Relative binding affinity against progesterone receptor at 0 degree Celsius determined in a competitive radiometric binding assay (R5020=100%). In a few lines:
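Competitive radiometric binding at 0 °C against tritium-labeled R5020 as the standard (RBA = 100). Values are the average of two experiments.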

Series [4] is described as follows: Partition coefficient (logP). In kind it is physicochemical. Particulars: octanol/water. Put shortly: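 log P(o/w) (octanol/water) estimated by a reversed-phase HPLC method.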
Series [5] is filed under the species Rattus norvegicus. Kind of series: Tissue biodistribution into estrogen-primed immature female rat brain at 1 hr time interval. Format: ADME, organism-based. Particulars: in vivo. In a few lines:
(§1)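 Immature female Sprague-Dawley rats (25 days old, ≈50 g, five per time point) primed with estradiol, 5 μg sc daily for 2 days in 50% ethanol/sunflower seed oil, used 24 h after the last injection. The 18F-labeled ligand was given iv by tail vein in 10% ethanol/saline. Decapitated at 1 or 3 h; blood and organs weighed and gamma-counted. Reported as %ID/g ± SD, n = 5.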

Series [6] is filed under the species Rattus norvegicus. Briefly: Tissue biodistribution into estrogen-primed immature female rat fat at 1 hr time interval. In kind it is ADME, organism-based, Adipose tissue. Particulars: in vivo. Put shortly: as §1
For series [7], the species on record is Rattus norvegicus. Briefly: Tissue biodistribution into estrogen-primed immature female rat ovaries at 1 hr time interval. In kind it is ADME, organism-based, Female gonad. Particulars: in vivo. In a few lines:
as §1

The species entered for series [8] is Rattus norvegicus. Briefly: Tissue biodistribution into estrogen-primed immature female rat lung at 1 hr time interval. Particulars: in vivo. In kind it is ADME, organism-based. Put shortly: as §1
For series [9], the species on record is Rattus norvegicus. Kind of series: Tissue biodistribution into estrogen-primed immature female rat bone at 1 hr time interval. Format: ADME, organism-based, Bone element. Particulars: in vivo. In a few lines:
as §1

Series [10] is filed under the species Rattus norvegicus. Kind of series: Tissue biodistribution into estrogen-primed immature female rat blood at 1 hr time interval. Particulars: in vivo. In kind it is ADME, organism-based. Put shortly: as §1
The species entered for series [11] is Rattus norvegicus. Briefly: Tissue biodistribution into estrogen-primed immature female rat uterus at 1 hr time interval. Particulars: in vivo. In kind it is ADME, organism-based. In a few lines: as §1
The species named for series [12] is Rattus norvegicus. Briefly: Tissue biodistribution into estrogen-primed immature female rat uterus/muscle at 1 hr time interval. Format: ADME, organism-based. Particulars: in vivo.
The species entered for series [13] is Rattus norvegicus. Kind of series: Tissue biodistribution into estrogen-primed immature female rat muscle at 1 hr time interval. In kind it is ADME, organism-based. Particulars: in vivo. Put shortly: as §1
For series [14], the species on record is Rattus norvegicus. Kind of series: Tissue biodistribution into estrogen-primed immature female rat uterus/blood at 1 hr time interval. Particulars: in vivo. In kind it is ADME, organism-based. In a few lines: as §1
For series [15], the species on record is Rattus norvegicus. Briefly: Tissue biodistribution into estrogen-primed immature female rat liver at 1 hr time interval. Format: ADME, organism-based. Particulars: in vivo. In a few lines: as §1
The species named for series [16] is Rattus norvegicus. Kind of series: Tissue biodistribution into estrogen-primed immature female rat kidney at 1 hr time interval. Format: ADME, organism-based. Particulars: in vivo. In a few lines:
as §1

Molecules are shown by their SMILES. Several values for one entry are separate records, joined by “and”; a condition that tells them apart may be missing. Equal entries are not always repeated.

`CC[C@@H]1C[C@H]2[C@@H]3CCC4=CC(=O)CC[C@@H]4[C@H]3CC[C@]2(C)[C@H]1C(=O)CO`: the BSI in series [1] was determined as 206. Also, the NSB in [2] was 0.97. For the same molecule, the RBA in [3] turned out to be 200.

For `C[C@]12CCC3C(CCC4=CC(=O)CC[C@@H]43)C1C[C@H]1OC(c3ccco3)O[C@]12C(=O)CO` (stereo partly specified), the figures for the logP in series [4] and in series [4] (read-out: logP) were 3.78 and 4.01, respectively. In addition, in series [2], the NSB was 0.96 and 0.76.

On to `CC(=O)[C@@]12O[C@](C)(c3ccc(F)cc3)O[C@@H]1CC1C3CCC4=CC(=O)CC[C@]4(C)C3CC[C@@]12C` (stereo partly specified), for which the Injected dose/g in the series filed under Rattus norvegicus [5] came to 0.56%; in the series listed under Rattus norvegicus [6], 5.76%; in the series filed under Rattus norvegicus [7], 3.93%; in the series filed under Rattus norvegicus [8] it was 1.3%; in the series listed under Rattus norvegicus [9], 1.76%; in the series listed under Rattus norvegicus [10], 0.47%. Besides, the Injected dose/g was found to be 3.08% in the series filed under Rattus norvegicus [11], 0.82% in the series filed under Rattus norvegicus [13], 3.41% in the series listed under Rattus norvegicus [15] and 2.18% in the series filed under Rattus norvegicus [16]. For the same molecule, in series [1], the BSI is 10. Also, the “Uterus to muscle uptake ratio” value in the series listed under Rattus norvegicus [12] was 3.85%. For the same molecule, the NSB in series [2] is 5.52. For the same molecule, the “Uterus to blood concentration ratio” value in the series filed under Rattus norvegicus [14] was found to be 6.59%. For the same molecule, the RBA in series [3] was 53.

Take `CC(=O)[C@@]12OC(c3ccco3)O[C@@H]1CC1C3CCC4=CC(=O)CC[C@]4(C)C3CC[C@@]12C` (stereo partly specified): the logP is 4.76 in [4] and 4.56 in series [4] (read-out: logP). Moreover, the NSB in series [2] is 1.69 and 2.08.

In the case of `CC[C@@H]1C[C@H]2[C@@H]3CCC4=CC(=O)CC[C@@H]4[C@H]3CC[C@]2(C)[C@H]1C(=O)CF`, the Injected dose/g in the series listed under Rattus norvegicus [5] was 0.63%; in the series listed under Rattus norvegicus [6], 3.56%; in the series listed under Rattus norvegicus [7] it was 2.86%; in the series filed under Rattus norvegicus [8], 0.47%; in the series filed under Rattus norvegicus [9], 3.18%; in the series listed under Rattus norvegicus [10] it was 0.25%. For the same molecule, the Injected dose/g in the series listed under Rattus norvegicus [11] is 6.43%; in the series filed under Rattus norvegicus [13], 0.42%; in the series listed under Rattus norvegicus [15] it was 3.34%; in the series filed under Rattus norvegicus [16] it was 1.05%. Further, in series [1], the BSI is 374. For the same molecule, in the series filed under Rattus norvegicus [12], the “Uterus to muscle uptake ratio” value came out at 15.98%. Besides, the NSB in [2] is 1.87. For the same molecule, the “Uterus to blood concentration ratio” value in the series filed under Rattus norvegicus [14] came to 26.26%. Moreover, the RBA in [3] was 700.

Turning to `CCC(=O)[C@@]1(C)CC[C@H]2[C@@H]3CCC4=CC(=O)CCC4=C3CC[C@@]21C`, the BSI in [1] came out at 100. Also, the NSB in [2] was 1. In [3], the RBA is 100.

Consider `C[C@@]1(c2ccc(F)cc2)O[C@@H]2CC3C4CCC5=CC(=O)CC[C@@H]5C4CC[C@]3(C)[C@]2(C(=O)CO)O1` (stereo partly specified), for which the Injected dose/g in the series filed under Rattus norvegicus [5] is 0.34%; in the series listed under Rattus norvegicus [6], 3.53%; in the series filed under Rattus norvegicus [7], 2.8%; in the series listed under Rattus norvegicus [8], 0.6%; in the series listed under Rattus norvegicus [9], 0.62%; in the series filed under Rattus norvegicus [10] it was 0.26%. In addition, the Injected dose/g is on record as 3.65% in the series filed under Rattus norvegicus [11], 0.44% in the series filed under Rattus norvegicus [13], 4.25% in the series filed under Rattus norvegicus [15] and 1.42% in the series listed under Rattus norvegicus [16]. Also, the BSI in [1] was determined as 98. The “Uterus to muscle uptake ratio” value in the series listed under Rattus norvegicus [12] was 8.2%. Moreover, the NSB in [2] was 2.45. Also, the “Uterus to blood concentration ratio” value in the series filed under Rattus norvegicus [14] is listed as 14%. In addition, the RBA in [3] was determined as 240.

Turning to `CC(=O)[C@@]12OC(C)(c3ccco3)O[C@@H]1CC1C3CCC4=CC(=O)CC[C@]4(C)C3CC[C@@]12C` (stereo partly specified), the BSI in [1] was 2 and < 1. The figures for the log partition coefficient (logP) in series [4] and in [4] (read-out: logP) were 5.03 and 4.76, respectively. In addition, the NSB in series [2] is 2.08 and 2.74.

As for `CC1(c2ccco2)O[C@@H]2CC3C4CCC5=CC(=O)CC[C@@H]5C4CC[C@]3(C)[C@]2(C(=O)CO)O1` (stereo partly specified), the logP came to 3.9 in series [4] and 4.23 in [4] (read-out: logP). Besides, the NSB in [2] is 1.2 and 0.86.

For the molecule `CC1(c2ccc(F)cc2)O[C@@H]2CC3C4CCC5=CC(=O)CC[C@@H]5C4CC[C@]3(C)[C@]2(C(=O)CF)O1` (stereo partly specified), the BSI in series [1] was determined as 65. Further, the lipophilicity (logP) in series [4] (read-out: logP) was 5.48. Further, the NSB in [2] is 4.36. The molecule also returned an RBA in series [3] of 282.

Turning to `CC(=O)[C@H]1CC[C@H]2[C@@H]3CCC4=CC(=O)CC[C@]4(C)[C@H]3CC[C@]12C`, the BSI in [1] is 16. In [2], the NSB was 0.83. In [3], this molecule registered an RBA of 13.
